High-throughput results from PubChem BioAssay.
These entries were drawn from the full list.
Apaf-1 act: activators of human Apaf-1 apoptosome, primary screen, biochemical, DEVD-Rh110 fluorescence, uHTS | 330,000 compounds, 0.31% hits | Apoptotic protease-activating factor 1 (Homo sapiens), O14727 | Apaf-1 apoptosome caspase-3 activation; stronger effect = lower value | AID 489031, 2010 | activity change, negative = activation, % at 20 µM;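 active = activity change at or below -40% at 20 µM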
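Assay system – biochemical Apaf-1 apoptosome reconstitution · Medium – 20 mM HEPES buffer, pH 7.5, containing CHAPS and BSA · Incubation – 30 min preincubation, 50 min reaction, room temperature · Measured by – Caspase-3-released Rh110 fluorescence, 540 nm emission, 480 nm excitation · Read-out – Caspase-3 cleavage activity downstream of Apaf-1 activation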
Rh110 interf act: Rh110 fluorescence interference by putative Apaf-1 activators, confirmation, artefact control for Apaf-1 activator project, biochemical, 20 µM. shares compounds with Apaf-1 act. quenched caspase reaction, Ex480/Em540. fluorescence interference (activity change), % at 20 µM, hits read low. 980 tested, under 10 active;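 active = mean activity change at or below -40% when tested at 20 µM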
Apaf-1 act conf: Apaf-1 activators, single-dose retest, confirmation, biochemical, fluorescence, DEVD-Rh110, 20 µM | AID 504617, 2011 | shares compounds with Apaf-1 act | activity change, negative = activation, % at 20 µM | reconstituted apoptosome caspase-3 activity; stronger effect = lower value | 980 compounds, 5% hits;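 active = mean activity change at or below -40%, meaning activation of 40% or more, at 20 µM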
Fluor interf act: fluorescence interference of Apaf-1 activator hits, dose response, artefact control for Apaf-1 activator project | shares compounds with Apaf-1 act | fluorescence interference counterscreen, Apaf-1 activator assay | EC50, µM | 55 tested, under 10 active; call rule not given here
Numbers stand for hits; 0 = inactive; - = no result shown.

SMILES	Apaf-1 act	Rh110 interf act	Apaf-1 act conf	others
CCC[C@@H](CN1CCC[C@H]1CN1C(N)=NC[C@H]1CC(C)C)N1C[C@@H]([C@H](C)CC)N(CCCC2CCCC2)C1=N	0	-	-
O=C1C2(CCCC13COC(c1ccc(O)cc1)OC3)COC(c1ccc(O)cc1)OC2 (stereo not drawn)	-126.9	0	-59.6	Fluor interf act=0
O=C(NC(=S)Nn1cnc2c(cnn2-c2ccccc2)c1=O)c1ccc(Oc2ccccc2)cc1	0	-	-
CN(C)CCCN(C(=O)CCc1ccccc1)c1nc2ccc(Cl)cc2s1	0	-	-
O=C(OCc1nnc(-c2ccccc2)o1)c1ccc([N+](=O)[O-])s1	0	-	-
COc1ccc(C(=O)NCCc2nnc3ccc(SCC(=O)NCCc4ccc(OC)c(OC)c4)nn23)cc1	-410.3	0	0
C=CCN1C=C2C(=O)C(C)(OC(=O)CCC(=O)OC)C(=O)C=C2C=C1C1CC1 (stereo not drawn)	0	-	-
CC(=O)N(Cc1ccc(F)cc1)C1=C(NCCc2ccccc2)C(=O)c2ccccc2C1=O	0	-	-
CCOc1ccc(S(=O)(=O)N2CCCCC2)cc1NC(=O)C1=COCCO1	-131	0	0
CC1=NN(c2ccccc2)C(=O)/C1=C\N(O)c1ccccc1	0	-	-
CCOC(=O)C1=C(c2ccccc2)NC(N)=NC1c1ccc(OCc2ccc(C(=O)OC)cc2)cc1 (stereo not drawn)	0	-	-
CCN(C(=O)Cn1c(=O)n2nc(CCn3nc(C)cc3C)nc2c2ccccc21)c1cccc(C)c1	-290.9	0	0
Oc1cccc(C=Nc2cccc3ccccc23)c1O	0	-	-
O=C(Cc1cc(=O)[nH][nH]1)N/N=C/C=C/c1ccccc1	0	-	-
COc1ccc2noc3c2c1C(=O)c1ccccc1-3	0	-	-
Cc1nn(-c2ccccc2)c(C)c1CN(C)C(=O)c1ccc(S(=O)(=O)NCc2ccco2)cc1	0	-	-
CN1CCN(CCOc2cccc(Cl)c2)CC1	-50.4	0	0
CN1CCN(c2ccc(-c3cccc(NC(=O)COc4ccccc4)c3)nn2)CC1	0	-	-
COc1ccc(C(=O)NCCCNC(=O)c2cc3ccccc3[nH]2)cc1OC	-162	0	0
Cc1ccc(C)n1-c1nn(S(=O)(=O)c2cccc3cccnc23)c2cccc(F)c12	-40.4	0	0
Cc1ccc2cc(C(c3nnnn3CC3CCCO3)N3CCc4ccccc4C3)c(=O)[nH]c2c1 (stereo not drawn)	0	-	-
O=C(Nc1nnc(S(=O)(=O)N2CCOCC2)s1)c1ccccc1Br	-95	0	0
CC1=NN(c2ccc(C)cc2)C(=O)/C1=C\c1ccc(Br)s1	0	-	-
O=C1c2ccccc2N[C@@H]2C=CC[C@@H]2N1O	-55.6	0	0
CC(=O)N1CCn2c3c(c(=O)c4cc(C)ccc42)CCC31 (stereo not drawn)	0	-	-
SMILES	Apaf-1 act	Rh110 interf act	Apaf-1 act conf	others
Cc1cc(N2CCN(C)CC2)ccc1NC(=O)c1ccc(-c2ccc(Cl)cc2)o1	0	-	-
CC(C)NC[C@@H](O)c1ccc(O)c(O)c1	0	-	-
Cc1ccc(C(=O)NCC(=O)N2CCCCCCC2)cc1	0	-	-
Cc1noc(C)c1C(=O)OC(C(=O)NC1CCCC1)c1ccc(F)cc1 (stereo not drawn)	-52	0	0
CC(Oc1ccc(Br)cc1)C(=O)NCC(C)(C)N1CCOCC1 (stereo not drawn)	0	-	-
CCc1ccc(S(=O)(=O)/N=C2\C=CC(=O)c3ccccc32)cc1	0	-	-
CC1=NN(c2ccccc2)C(=O)/C1=C/c1ccc[nH]1	-138	0	0
CCCCCCCCCCOC(=O)Cn1c(COc2ccc(Cl)cc2)[n+](C)c2ccccc21	0	-	-
COc1ccc(C(=O)c2c(C(F)(F)F)oc3c2C(=O)c2ccccc2C3=O)cc1	0	-	-
CC1=NN(c2ccc(C)cc2C)C(=O)C1C(c1ccccc1)C1C(=O)N(c2ccc(C)cc2C)N=C1C (stereo not drawn)	0	-	-
CCOC(=O)C1=C(CN2CCN(c3ccc(F)cc3)CC2)NC(=O)NC1c1cccs1 (stereo not drawn)	0	-	-
C=C(C)C(=O)Nc1cccc(C2=NOC3(C2)C[C@H](C(N)=O)N(C(=O)c2ccccc2C(=O)c2ccccc2)C3)c1 (stereo partly drawn)	-269.6	0	-125.2	Fluor interf act=0
COc1cc(/C=C2/C(=O)N(c3ccc(Br)cc3)N=C2C)cc(OC)c1OC	0	-	-
CSCCC(NC(=O)COc1ccccc1)C(=O)N1CCC(C(N)=O)CC1 (stereo not drawn)	0	-	-
COc1ccc(/C(O)=C2/C(=O)C(=O)N(Cc3ccco3)C2c2cccs2)cc1 (stereo not drawn)	-64	0	0
Cc1ccc(NC2=C(N3CCCCC3)C(=O)c3ccccc3C2=O)cc1	0	-	-
Cc1ccc(Cl)cc1NC1=C/C(=N\S(=O)(=O)c2cccs2)c2ccccc2C1=O	0	-	-
CC(=O)N1CCN(C(=S)NC(=O)C23CC4CC(CC(C4)C2)C3)CC1	0	-	-
COc1cccc2c1C(=O)C=C(C)C2=O	0	-	-
COc1ccc(-c2sc3ccccc3c2-c2ccc(OCCN(C)C)cc2)cc1	0	-	-
Cc1cccc(CCNS(=O)(=O)c2cnc[nH]2)c1	-46	0	0
O=C(NCC1CCCO1)c1ccc(Br)s1 (stereo not drawn)	-522.3	0	0
O=C1C(Cl)=C(NCc2cccnc2)C(=O)c2ccccc21	0	-	-
COc1ccccc1C(C)NC(=O)C1CCN(S(=O)(=O)c2cccs2)CC1 (stereo not drawn)	-53	0	0
C#CCOCCOCCOCCNc1nc(N2CCN(C(=O)C([C@@H](C)O)n3cc([C@@H](N)CCCCN)nn3)CC2)nc(N2CCN(C(=O)[C@H](CCCCN)n3cc([C@@H](N)CC(N)=O)nn3)CC2)n1 (stereo partly drawn)	0	-	-
SMILES	Apaf-1 act	Rh110 interf act	Apaf-1 act conf	others
CCCCCCSc1ccc(-c2nc3ccc(C)cn3c2NCc2ccccc2)cc1OC	0	-	-
N#Cc1c(NCCCO)nc(NCc2ccccc2)c2c1CCN(Cc1ccccc1)C2	0	-	-
O=C1C=C(O)c2cccc(O)c2C1=O	0	-	-
CCOC(=O)C1Nc2ccccc2C2C(O)C(O)CC12 (stereo not drawn)	0	-	-
CC/C(=N/Nc1cccc(C)c1)c1cnnc(SC)n1	0	-	-
O=C(COc1ccccc1)N1CCN=C1SCc1ccc(F)cc1	0	-	-
COc1cc2[nH]c(C(=O)NN)c(N)c2cc1OC	0	-	-
CN(C)c1ccc(NC2=C(Cl)C(=O)c3ccccc3C2=O)cc1	0	-	-
